A short description of the series: Toxicity liver stage against HepG2, at 10uM. The class given is cell-based. On the set-up: test concentration 10 uM, cell line HepG2-A16-CD81EGFP. As to conditions: human, HepG2-A16-CD81EGFP cells; read-out: INHIBITION
The essentials:
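Uninfected HepG2-A16-CD81EGFP cells, 3 × 10^3 per well, 1536-well, plated on prespotted compound at 10 μM final, parasite-free screening media added to match infected plates; puromycin 10 μM positive, DMSO 0.5% negative; run in parallel with 48 h PbLuc assay at 37 °C, 5% CO2; viability by CellTiter-Glo luminescence, normalized to controls.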
Turning to `Cc1nc(NC(=O)CCN2C(=O)c3ccccc3NC2C(C)C)sc1C` (stereo unspecified), the cytotoxicity at 10 µM worked out at 0.308%. `C/N=C1/c2cc3cc(OC)ccc3n2CCN1C`: the cytotoxicity at 10 µM was 3.34%. As for `c1ccc2oc(N3CCCCC3Cn3cncn3)nc2c1` (stereo unspecified), the cytotoxicity at 10 µM is -7.59%. The value for `Cc1cc(C(=O)N2CCC3(CCNCC3)CC2)c2cccc(C)c2n1` was -15.6%. For the compound `CC(=O)N1CCCC1c1cc(N2CCN(CC(C)(C)C)CC2)cc(C)n1` (stereo unspecified), the cytotoxicity at 10 µM was -6.41%. The value for `O=S(=O)(c1ccc(N2CCCCC2)c2nonc12)N1CCCCC1` was 6.74%; that for `Cn1ccnc1CN1CCOC(C)(C(=O)N2CCOCC2)C1` (stereo unspecified) was 1.27%.

On to `Cc1ccc(CN(CCCN2CCOCC2)Cc2cnn(C)c2)o1`, for which the cytotoxicity at 10 µM was -1.06%. With `CN(C)c1ncccc1C(=O)N1CCN(C2=NCC(C)(C)S2)CC1` the figure was 5.03%; with `O=C1NC(c2ccccc2)=N[C@@]12CC[C@@H]1CN(CC3CC3)C[C@@H]12`, 9.79%.

For the compound `CC1CCC(O)(CSc2nnnn2C2CC2)CC1` (stereo unspecified), the cytotoxicity at 10 µM was -1.97%. For `CCc1nnc(CN2CCCCC2Cn2nc(C)nc2C)o1` (stereo unspecified), the cytotoxicity at 10 µM is -2.4%. With `CCCc1ccc(CN2CCN(C(=O)N(C)C)[C@@H]3CS(=O)(=O)C[C@@H]32)o1` the figure was 8.69%; with `Cc1ccc2cc(C(=O)N3CCC(O)(C(F)(F)F)CC3)ccc2n1`, -54.7%; with `CC(=O)N1CCC(N2CCN(Cc3ccc(C)o3)C(CCO)C2)CC1` (stereo unspecified), -3.57%.

As for `CN(Cc1cnn(C)c1)C(=O)CCc1ccc2c(c1)OCO2`, the cytotoxicity at 10 µM is -2.59%.

On to `CN1CCc2nc(C3CCCCN3Cc3ccccc3Cl)ncc2C1` (stereo unspecified), for which the cytotoxicity at 10 µM is -27.7%. As for `O=C(c1ccnc(CC2COc3ccccc3C2)c1)N1CCCC1` (stereo unspecified), the cytotoxicity at 10 µM worked out at 1.7%. Take `CCNC(=O)[C@@H]1C[C@H](N)CN1c1cc(C(F)(F)F)nc(N(C)C)n1`: the cytotoxicity at 10 µM is -14.1%. On to `CN1Cc2nc[nH]c2C[C@H]1C(=O)NC1CCCCC1`, for which the cytotoxicity at 10 µM was 0.0515%. In the case of `Cc1cc(CN2CCOC(C)(C(=O)N3CCOCC3)C2)no1` (stereo unspecified), the cytotoxicity at 10 µM was -24.2%. The value for `O=C(c1cn(CCN2CCCCC2)nn1)N1CCCCO1` was -4.55%; that for `Cc1nc(C)c(C)c(N(C)CCCc2nccn2C)n1` was 8.52%; that for `CC(NC(=O)C1=NN(C)C(=O)CC1)c1cccc(Cl)c1` (stereo unspecified) was -2.45%. Consider `O=C(c1cc2c(s1)CCC2)N1CCCC(c2cnccn2)C1` (stereo unspecified), for which the cytotoxicity at 10 µM was -1.67%. With `O=C(NCCN1CCCC1)Nc1cc(C(=O)N2CCOCC2)ccc1Cl` the figure was -44.2%; with `CCCc1nnc2sc(C3CCN(CC)CC3)nn12`, 4.6%; with `Cc1nc2c(c(N3CCC4(CCCNC4=O)C3)n1)CCC2` (stereo unspecified), -12.8%.

Consider `Cc1nc(CN2CCCC(CCc3cccc(C(F)(F)F)c3)C2)co1` (stereo unspecified), for which the cytotoxicity at 10 µM is -0.0825%. With `Cc1csc2ncc(-c3ccnc(N4CCCC[C@@H]4CO)n3)c(=O)n12` the figure was 9.12%; with `CCN(Cc1noc(C2CCC2)n1)C(=O)c1cnc2ccccc2c1`, 8.59%. The value for `Cc1nc(C(=O)N2CCc3c(nc(-c4ccncc4)[nH]c3=O)C2)cs1` was -6.37%; that for `CCC1CN(C(=O)c2ccccc2N(C)C)CCN1C(C)C` (stereo unspecified) was -0.238%; that for `CCCn1c(C)c(CC(=O)NC)c2c1CC(C)(C)CC2=O` was -6.05%. The value for `Cc1cc(C)c(C#N)c(N2CCC3(CCCN(CCO)C3=O)C2)n1` (stereo unspecified) was 0.854%; that for `Cc1nn(-c2ccccc2)c(C)c1CC(=O)NC1CC(=O)N(C)C1` (stereo unspecified) was 6.08%; that for `CCN(CCOc1ccc(F)cc1)C(=O)c1ccncc1Cl` was -3.35%. In the case of `O=C(O)c1ccccc1CN1CCCC(Cc2ccn[nH]2)C1` (stereo unspecified), the cytotoxicity at 10 µM came out at 2.79%. `Cc1cnc(N)c(C(=O)C2CCN(C(=O)c3ccccc3F)CC2)c1`: the cytotoxicity at 10 µM is 9.96%. For the compound `Cc1cc(C)c(CNC(=O)N2CCN(c3ncccn3)CC2)c(=O)[nH]1`, the cytotoxicity at 10 µM is -6.28%.

With `CCn1ncc(C(=O)NCc2ccc(C)c(OC)c2)c1C(F)(F)F`, the cytotoxicity at 10 µM came to 10.2%.

Take `CN1CCn2nc(-c3nc4ccccc4n3C)cc2C1`: the cytotoxicity at 10 µM is -6.99%. Take `Cc1cc2nc(C(C)C)cc(N3CCC(N(C)C)C3)n2n1` (stereo unspecified): the cytotoxicity at 10 µM is -3.88%. With `O=C(NCCc1ccccn1)c1n[nH]c2c1CCC2` the figure was -3.81%.

Consider `Cn1cc(CN2CCCN(C(=O)c3ccc4c(c3)COC4)CC2)cn1`, for which the cytotoxicity at 10 µM is -4.27%. The value for `Nc1cc(-c2cccs2)nn(CC(=O)N2CCc3ccccc32)c1=O` was -10%; that for `CCN1CC(O)CN(C(=O)c2ccc(SC)cc2)CC1=O` (stereo unspecified) was 6.88%. The value for `Cc1nc(C)c(C(=O)N2CCc3c(Cl)cccc32)o1` was -1.55%. With `CC(C)CN(CC(O)c1ccccc1)C(=O)Nc1nccs1` (stereo unspecified) the figure was -1.96%. For `Cc1nn(CC(C)C)c(N(C)C)c1CNCc1cccnc1N(C)C`, the cytotoxicity at 10 µM was -7.71%. With `O=C1C(Sc2nnnn2C2CC2)CCN1c1ccccc1Cl` (stereo unspecified) the figure was 2.4%.

Regarding `CC(=O)N1CCC(NC(=O)N(C)Cc2c(C)noc2C)CC1`, the cytotoxicity at 10 µM is -6.33%.

In the case of `CN1CCN(C(=O)c2ccc3c(c2)nc(N2CCOCC2)n3C)CC1=O`, the cytotoxicity at 10 µM is 1.22%.

Take `Cc1nc(NC(=O)c2c(-n3cnnn3)sc3c2CCC3)sc1C`: the cytotoxicity at 10 µM worked out at 5.95%. Regarding `CN(Cc1cccs1)C(=O)CN1CCCC(Cn2cncn2)C1` (stereo unspecified), the cytotoxicity at 10 µM is -3.95%.

For `c1cnnc(N2CCCC(NCc3ccc(-n4ccnc4)cc3)C2)c1` (stereo unspecified), the cytotoxicity at 10 µM turned out to be 0.866%. On to `COC(=O)C(C)NC(=O)CSCc1nc(O)c2cc(C(C)C)sc2n1` (stereo unspecified), for which the cytotoxicity at 10 µM amounted to 10.2%. With `O=C(CC(F)(F)F)N1C[C@H]2CC[C@@H](C1)N(Cc1ccccc1)C2=O` the figure was 7.71%; with `N[C@@H]1CCN(Cc2cccc(N3CCOCC3)c2)C[C@H]1O`, 11.8%. With `O=C(c1ccc2c(c1)COC2)N1CCCN(Cc2cscn2)CC1` the figure was 0.0102%. With `O=C(Cc1cccnc1)N1CCCC2(CCN(C3CCOCC3)C2)C1` (stereo unspecified), the cytotoxicity at 10 µM is -1.45%. In the case of `CSCc1ccc(N(C)CC2CCCN(C(C)C)C2)nc1` (stereo unspecified), the cytotoxicity at 10 µM is -128%.

Turning to `Cc1ccccc1-c1noc(CN2CCC(c3ccn[nH]3)CC2)n1`, the cytotoxicity at 10 µM was determined as 1.98%.

For `c1ccc(-c2nnn3c2COC(CNCC2CCOCC2)C3)cc1` (stereo unspecified), the cytotoxicity at 10 µM was 11%.

Turning to `CC(C)c1nc(CC(=O)Nc2cnccc2O)cs1`, the cytotoxicity at 10 µM was found to be 9.89%.

Take `Cc1sc(-c2ccco2)nc1C(=O)NCC1CCOC1` (stereo unspecified): the cytotoxicity at 10 µM is -6.71%. The value for `CC(C)c1noc(C(C)N2CCN(Cc3ccsc3)CC2)n1` (stereo unspecified) was -6.85%. As to `Cc1cc(CN2CCC(CNS(=O)(=O)c3ccccc3Cl)CC2)c(C)o1`, the cytotoxicity at 10 µM amounted to 9.51%. `CN(C)S(=O)(=O)N1CCCC(c2cccc(Cc3ccc(Cl)cc3)n2)C1` (stereo unspecified): the cytotoxicity at 10 µM was 56%. For the compound `Cc1nn(C)c(C)c1NC(=O)CN1CCc2c(nc(C3CC3)n2C)C1`, the cytotoxicity at 10 µM was -5.31%. With `CCOc1cccc(NS(=O)(=O)c2cc(C(=O)O)cs2)c1` the figure was -4.41%. `O=C(c1cccs1)N1CC[C@@H]2CN(C3CCOCC3)CCO[C@@H]2C1`: the cytotoxicity at 10 µM was -110%. In the case of `CCn1nc(C)c2ncnc(N3CCCC(C)C3)c21` (stereo unspecified), the cytotoxicity at 10 µM was found to be 9.18%.

As to `Cc1ocnc1C(=O)N1CCN(Cc2ccccc2)[C@@H]2CS(=O)(=O)C[C@@H]21`, the cytotoxicity at 10 µM was -1.26%. The value for `CN(C)Cc1nnc(C2CCN(c3nccc(N)n3)CC2)n1C1CC1` was -1.99%.

Regarding `CC[C@H]1N(CC2CCC2)CCC[C@]12CCC(=O)N2Cc1ccncc1`, the cytotoxicity at 10 µM was -0.508%.

Turning to `O=C(NCC1CC1)C1CCC2(CCN(C(=O)c3ccccn3)CC2)O1` (stereo unspecified), the cytotoxicity at 10 µM came out at 9.74%. With `N#Cc1ccc(Cl)cc1NCC1CC1` the figure was -3.7%. With `CN(Cc1ccco1)C(=O)C1CSCN1C(=O)c1cccnc1` (stereo unspecified) the figure was -5.28%. `N#CC1(C(=O)N2C[C@H](Nc3ccnc(N)n3)[C@@H](C3CC3)C2)CCOCC1`: the cytotoxicity at 10 µM was -1.2%. With `CCc1noc(CS(=O)(=O)Cc2ccccc2Cl)n1` the figure was -6.75%; with `CN1CCN(Cc2cccc(C#N)c2)Cc2cccnc21`, -83.2%; with `CCc1ccc(CC(=O)N2CCN(c3nccn3C)CC2)cc1`, -0.647%. With `Cc1c(C(=O)N(C)C)cccc1N(C)S(C)(=O)=O` the figure was 8.19%. On to `CN(c1cccnn1)[C@@H]1CC[C@@H]2CN(Cc3ccccc3C(=O)O)C[C@@H]21`, for which the cytotoxicity at 10 µM was 7.43%. With `NCC1CCC(c2c(C(N)=O)sc3ccccc23)CC1` (stereo unspecified) the figure was 1.52%; with `Cc1nc(Cn2c3c(ccc2=O)CCN(CC2CCC2)CC3)cs1`, 5.1%. The value for `Oc1nc(N2CCCC2)nc2c1CCN(Cc1ccsc1)CC2` was -12%; that for `CN(C)C(=O)N1CCN(C(=O)c2ccn3cncc3c2)CC1` was -9.96%. The value for `CC(O)CN(CC(=O)NC1CCCCC1)c1ccccc1` (stereo unspecified) was -6.08%; that for `CC(c1nc(C2CC2)no1)N1CCN(CCn2ccccc2=O)CC1` (stereo unspecified) was 25.8%; that for `c1ccc(NCc2cn3c(n2)CNCC3)nc1` was 9.28%. With `O=C(C[C@@H]1COC[C@H]2CN(C3CCOCC3)C[C@@H]12)Nc1cnccn1`, the cytotoxicity at 10 µM came out at 12%. With `CCCS(=O)(=O)N1CCOC2(CCCN(c3ccccn3)C2)C1` (stereo unspecified) the figure was 4.23%; with `COc1ccc(CN2CCc3c(nc(-c4ccccn4)[nH]c3=O)C2)cc1`, -15.9%; with `CC(C)c1cc(C(=O)NCCn2nnc3ccccc32)no1`, -1.95%.

Source of the values: ChEMBL document CHEMBL4513216, “Probing the Open Global Health Chemical Diversity Library for Multistage-Active Starting Points for Next-Generation Antimalarials” (ACS Infect Dis, 2020).
